INS promoter act – activators of insulin promoter-driven GFP, primary screen, imaging, TRM-6 cells (human fetal islet line), eGFP reporter, cell count; plate-scaled: unstimulated 0, stimulated control 100; activation, % at 2 µM; 130,000 tested, 0.81% active;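 active = activation at 2 µM above a set limit, confirmed on inspection of the cell images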;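 note: share of cells whose green reporter signal exceeds an intensity cutoff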
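Assay system: TRM-6 insulin promoter–eGFP reporter cells / Input: 1,000 cells per well / Medium: Low-glucose (5.5 mM) medium with tamoxifen / Also added: tamoxifen inducer, 0.75 µM, in seeding medium / Timing: overnight tamoxifen, then two-day compound incubation at 37 °C / Signal: automated fluorescence imaging of paraformaldehyde-fixed, Hoechst-counterstained cells, green channel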
* = called active by the depositor; [ ] = remark or other dose. The sample as a whole holds a higher share of hits than the screen did.

Screening Cc1c(NC(=O)CN2C(=O)NC3(CCCCC3)C2=O)c(=O)n(-c2ccccc2)n1C returned INS promoter act -8.3.
O=C(/C=C/c1c(Cl)cccc1Cl)NCCc1ccccc1 was read as INS promoter act 8.6.
Screening Nc1nncn1C(=O)c1c(Cl)cccc1Cl returned INS promoter act 443.8*.
For CC1SC(c2cccc(Cl)c2)NC1=O (stereo not drawn) the results were INS promoter act 7.1.
For CCC(Sc1nc2ccccc2c(=O)[nH]1)C(=O)Nc1ccc(C(C)=O)cc1 (stereo not drawn) the results were INS promoter act 0.0.
For CC(=O)Nc1ccc(C(=O)OCC(=O)Nc2ccccc2F)cc1 the results were INS promoter act 0.0.
For COc1ccc(-c2nnn(Cc3ccccc3F)n2)cc1 the results were INS promoter act 521.4*.
Screening Cc1c2ccccc2nc2c(F)c(NC(C)C)c(F)c(F)c12 returned INS promoter act 233.3*.
`Cc1cc(OC(=O)C(c2ccccc2)c2ccccc2)c([N+](=O)[O-])c(=O)[nH]1` gave INS promoter act 7.1.
For CCc1nnc(NC(=O)CSc2ccc(-c3ccco3)nn2)s1 the results were INS promoter act 115.4.
`COc1ccc(NC(=O)CSc2nnc(-c3ccoc3C)n2CC2CCCO2)cc1` (stereo not drawn) gave INS promoter act 506.3*.
CN(CC(=O)NCc1ccccn1)S(=O)(=O)c1ccc2ccccc2c1 was read as INS promoter act 0.0.
For C=CCc1cccc(CNc2nc3ccccc3n2CCN2CCOCC2)c1O the results were INS promoter act 168.8.
`Cn1c(COc2ccc(Br)cc2)nnc1SC1CCc2ccccc2C1=O` (stereo not drawn) gave INS promoter act 0.0.
O=C(N/N=C/c1cccnc1)c1ccccc1[N+](=O)[O-] was read as INS promoter act -3.3.
`N#C/C(=C/c1ccc(N2CCCCC2)o1)C(=O)Nc1ccc(Cl)cc1` gave INS promoter act 270.4*.
Screening COCc1cc(Sc2ccc(OC)cc2)nc(-c2ccccc2)n1 returned INS promoter act 0.0.
For COc1ccccc1CN1C(=O)c2ccccc2C1C(=O)NC1CCC(C)CC1 (stereo not drawn) the results were INS promoter act 0.0.
Screening Cc1cc(C(F)F)n2ncc(C(=O)N3CCCCC3)c2n1 returned INS promoter act 246.7.
`Cc1ccc(C)c(S(=O)(=O)Nc2ccc3scnc3c2)c1` gave INS promoter act 59.1.
CC(C)NC(=O)COC(=O)c1cc(Br)ccc1Cl was read as INS promoter act -3.4.
`COc1ccc(NC(=O)CN(c2cccc(C(F)(F)F)c2)S(C)(=O)=O)cc1OC` gave INS promoter act 7.0.
COc1ccccc1C(=O)NC(=S)Nc1ccc(S(=O)(=O)N2CCN(C)CC2)cc1 was read as INS promoter act 7.7.
For CC1CCCCC1NC(=O)/C(C#N)=C/c1ccccc1F (stereo not drawn) the results were INS promoter act -6.7.
For COc1ccc(N2C(=O)CSC2c2ccncc2)cc1 (stereo not drawn) the results were INS promoter act 0.0.
`CC(C)CNC(=O)c1ccc(NC(=O)c2cccs2)cc1` gave INS promoter act -5.4.
Screening CCCCC(=O)OCC(=O)Nc1ccc(SC(F)F)cc1 returned INS promoter act -5.9.
`CN(CC(=O)NC1CCCCCCC1)S(=O)(=O)c1cnc[nH]1` gave INS promoter act -7.1.
For CCc1nnc(NC(=O)CSc2nnc(CSc3nc(C)cc(C)n3)n2CC)s1 the results were INS promoter act 6.7.
Screening Cc1cccc(C)c1C(OCCN(C)C)C1CCCCC1 (stereo not drawn) returned INS promoter act -3.7.
Screening COc1cc(C(=O)NCc2nnc(SCC(=O)Nc3nccs3)o2)cc(OC)c1OC returned INS promoter act 144.4.
`O=C(c1cccc(NS(=O)(=O)c2cccc([N+](=O)[O-])c2)c1)N1CCOCC1` gave INS promoter act 0.0.
For Cc1cc(C)c(NC(=O)C2CCCN2C(=O)NC2CCCCC2)c(C)c1 (stereo not drawn) the results were INS promoter act 9.7.
Screening CC(C)Cc1nnc(NC(=O)CS(=O)(=O)Cc2ccccc2)s1 returned INS promoter act 5.7.
For CC(C(=O)Nc1ccc2c(c1)OCO2)N(c1ccc(Cl)cc1)S(C)(=O)=O (stereo not drawn) the results were INS promoter act 0.0.
Screening O=C(O)c1ccoc1CN1CCCCC1 returned INS promoter act -9.7.
Screening CCOc1cc(N(CC)CC)ccc1/C=C(/C#N)c1nc2ccccc2[nH]1 returned INS promoter act 233.3*.
O=C(Nc1ccccc1C(=O)NCC1CCCO1)c1ccc(Cl)cc1Cl (stereo not drawn) was read as INS promoter act -5.7.
`C[C@H](NC(=O)Cc1cccc2ccccc12)C(=O)N1CCCN(C)CC1` gave INS promoter act 9.5.
Screening Cn1cc(Br)c(C(=O)NNC(=O)c2ccc(Cl)cc2)n1 returned INS promoter act 7.4.
Screening OC(COc1cccc(OCC(O)CN2CCOCC2)c1)CN1CCOCC1 (stereo not drawn) returned INS promoter act 50.0.
CCc1cc2c(-n3nc(C)cc3C)ncnc2s1 was read as INS promoter act 342.9.
`O=C(NCc1cccc(F)c1)c1noc2c1CCCC2` gave INS promoter act 257.1*.
For Cc1nnc2n(CCc3ccccc3)c(=O)c3c4c(sc3n12)CCCC4 the results were INS promoter act 188.4.
For COC(=O)C1=C(C)N(CCCC(=O)O)C(=O)NC1c1cccs1 (stereo not drawn) the results were INS promoter act 295.0*.
Cc1nn(-c2cc(N3CCCC3)ccc2[N+](=O)[O-])c(=O)c2ccccc12 was read as INS promoter act 133.9*.
For CNS(=O)(=O)c1ccc(Oc2ccc(S(=O)(=O)NC)cc2)cc1 the results were INS promoter act -71.4.
For CCCc1cc(=O)oc2cc(Oc3ncccn3)ccc12 the results were INS promoter act 154.5*.
For CC(=O)Nc1ccc(NC(=O)Cn2cnc3c(nnn3Cc3ccc(F)cc3)c2=O)cc1 the results were INS promoter act 0.0.
O=C(c1ccc(Cl)c(S(=O)(=O)Nc2ccccc2C(=O)N2CCc3ccccc3C2)c1)N1CCc2ccccc2C1 was read as INS promoter act 7.4.
For COc1ccc(NC(=O)CSc2nncn2C)cc1OC the results were INS promoter act -71.4.
Screening CCOc1ccc2c(c1)-c1c(ssc1=S)C(C)(C)N2C(=O)c1ccco1 returned INS promoter act -7.1.
For O=C(CSc1nnc(-c2ccco2)n1Cc1ccccc1)c1ccc(F)cc1 the results were INS promoter act 3.8.
COc1ccc2c(C)cc(SCC#N)nc2c1 was read as INS promoter act 166.7*.
Cc1ccc(-n2[nH]c(C)c(C=Nc3ccc(Br)cn3)c2=O)cc1 was read as INS promoter act 118.8.
